Source: ChEMBL document CHEMBL5390262, “Further Studies on the Highly Active Des-C-Ring and Aromatic-D-Ring Analogues of 1α,25-Dihydroxyvitamin D3 (Calcitriol): Refinement of the Side Chain” (J Med Chem, 2023)
pIC50: −log10 of the molar value. The source made the active and inactive calls. The calls are words filed in the database; no cut-off is given here.

Key:
MDA-MB-231 [1] = assay: Antiproliferative activity against human MDA-MB-231 cells cultured as 3D spheroids assessed as decrease in cell growth by measuring the sphere diameter at 0.1 uM incubated for 6 days by Phase-contrast microscopy; format: functional, cell-based; details: time 6.0 day
Procedure, shortened: (§1)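 3D culture: single-cell suspension of MDA-MB-231 (5x10^3 cells/100 μL) grown 4 days on a cell-repellent surface. Then treated 6 days with compound at 10^-7 M, given every other day, with or without cisplatin 25 μM. Ethanol control. Sphere growth quantified as relative units; mean ± SD.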

MDA-MB-231 [2] = assay: Antiproliferative activity against human MDA-MB-231 cells cultured as 3D spheroids assessed as decrease in cell growth by measuring the sphere diameter at 0.1 uM incubated for 6 days in presence of cisplatin by Phase-contrast microscopy; format: functional, cell-based; details: time 6.0 day; procedure, shortened: as §1
[3] = Toxicity in Swiss CD-1 mouse assessed as body weight change at 0.3 microg/kg,ip using sesame oil as vehicle for 21 days on every other day; details: in vivo, 0.0003 mg/kg, 504 h, dose 0.3 µg/kg, time 21 day
Procedure, shortened: (§2)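 Groups of 5 male Swiss CD-1 mice given 0.3 μg/kg i.p. every other day for 21 days in sesame oil vehicle; sesame oil alone as control. Body weight recorded at day 21. Serum calcium measured at end of test by colorimetric calcium assay kit. Mean ± SD, n=5.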

MDA-MB-231 [4] = assay: Antiproliferative activity against human MDA-MB-231 cells assessed as decrease in cell proliferation at 0.1 uM incubated for 48 hrs by MTT assay; format: functional, cell-based
Procedure, shortened: (§3)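 MDA-MB-231 cells seeded at 2 x 10^5 cells/well in medium with charcoal-treated FCS, then treated 24 h later with compound at 10^-7 M (ethanol vehicle) for 48 h, alone or together with cisplatin 25 μM. Read by MTT, DMSO solubilization, absorbance at 570 nm. Expressed as percent inhibition of proliferation relative to ethanol control normalized to 100%.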

Mus musculus = assay: Effect on hypercalcemic activity in Swiss CD-1 mouse assessed as increase in serum calcium level at 0.3 microg/kg,ip using sesame oil as vehicle for 21 days on every other day by QuantiChom calcium assay; format: functional; details: dose 0.3 µg/kg, time 21.0 day; procedure, shortened: as §2
MDA-MB-231 [5] = assay: Antiproliferative activity against human MDA-MB-231 cells assessed as decrease in cell proliferation at 0.1 uM incubated for 48 hrs in presence of cisplatin by MTT assay; format: functional, cell-based; procedure, shortened: as §3
Vitamin D3 receptor = biological target: T1, Vitamin D3 receptor (Homo sapiens, UniProt P11473); assay: Binding affinity to full length human VDR by Competitive binding assay
T1 sequence (P11473 whole entry): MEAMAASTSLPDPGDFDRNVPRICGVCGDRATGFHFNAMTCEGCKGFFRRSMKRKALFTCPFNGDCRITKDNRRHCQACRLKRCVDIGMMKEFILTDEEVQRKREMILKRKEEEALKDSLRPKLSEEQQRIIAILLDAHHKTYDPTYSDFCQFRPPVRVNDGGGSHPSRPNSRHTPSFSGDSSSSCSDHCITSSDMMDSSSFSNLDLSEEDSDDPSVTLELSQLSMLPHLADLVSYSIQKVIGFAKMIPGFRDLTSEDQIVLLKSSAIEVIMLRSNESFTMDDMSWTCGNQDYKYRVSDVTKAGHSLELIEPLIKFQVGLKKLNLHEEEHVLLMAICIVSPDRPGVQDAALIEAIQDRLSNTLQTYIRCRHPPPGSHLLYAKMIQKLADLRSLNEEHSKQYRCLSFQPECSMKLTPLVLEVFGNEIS

HaCaT = assay: Induction of human HaCaT cells differentiation assessed as increase in formation of compact epithelioid islands at 0.1 microM incubated for 48 hrs by phase-contrast microscopy; format: functional, cell-based
Procedure, shortened: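 HaCaT keratinocytes in charcoal-treated FCS medium treated 24 h after plating with compound at 10^-7 M in ethanol for 48 h. Ethanol-treated controls. Differentiation judged by phase-contrast microscopy, e.g. compact epithelioid island formation.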

MCF7 = assay: Upregulation of Cadherin-1 protein expression in human MCF7 cells at 0.1 uM incubated for 48 hrs by Western blot analysis; format: functional, cell-based
Procedure, shortened: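 MCF-7 cells in charcoal-stripped FCS medium treated with compound at 10^-7 M (ethanol vehicle) for 48 h. E-cadherin protein detected by Western blot with GAPDH as loading control; bands quantified by densitometry.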

SMILES | Activity (MDA-MB-231 [1]) | Activity (MDA-MB-231 [2]) | Activity [3] | Activity (MDA-MB-231 [4]) | Activity (Mus musculus) | Activity (MDA-MB-231 [5]) | pIC50 (Vitamin D3 receptor) | Activity (HaCaT) | Activity (MCF7)
C=C1/C(=C\C=C(/CC)c2cccc(CCC#CCC(C)(C)O)c2)C[C@@H](O)C[C@@H]1O | inactive | Active | Non-Toxic | Active | inactive | Active | 8.13 | Active | Active
C=C1/C(=C\C=C2/CCC[C@]3(C)[C@@H]([C@H](C)CCCC(C)(C)O)CC[C@@H]23)C[C@@H](O)C[C@@H]1O [CALCITRIOL] | inactive | Active | Toxic | Active | Active | Active | – | Active | Active
C=C1/C(=C\C=C(/C)c2cccc(CCC#CCC(O)(C(F)(F)F)C(F)(F)F)c2)C[C@@H](O)C[C@@H]1O | inactive | Active | Non-Toxic | Active | inactive | Active | 7.34 | Active | Active
C=C1/C(=C\C=C(/CC)c2cccc(CCC#CCC(O)(C(F)(F)F)C(F)(F)F)c2)C[C@@H](O)C[C@@H]1O | inactive | Active | Non-Toxic | Active | inactive | Active | 8.33 | Active | Active
C=C1/C(=C\C=C(/CC)c2cccc(CCCCCC(O)(C(F)(F)F)C(F)(F)F)c2)C[C@@H](O)C[C@@H]1O | inactive | Active | Non-Toxic | Active | inactive | Active | 8.54 | Active | Active
